The subject of one experiment is MV4-11. The experiment is described as follows: Growth inhibition of human MV4-11 cells after 72 hrs by resazurin staining based assay. Type of experiment: functional. The method in brief:
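MV4-11 leukaemia cells grown in medium with 10% FBS at 37 °C, 5% CO2. Growth was read by a 72-h resazurin viability assay. GI50 was obtained by nonlinear regression and reported as mean ± standard deviation of at least two replicates.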

The next experiment concerns the target CDK8/Cyclin C (Homo sapiens, UniProt P49336). As to the kind of experiment: Inhibition of CDK8/cyclin C (unknown origin) using RBER-IRStide as substrate incubated for 60 mins in presence of [gamma33P]ATP by scintillation counting method. Type of experiment: protein-complex assay.

SMILES strings stand for the structures.

Sequence of CDK8/Cyclin C (P49336 whole entry): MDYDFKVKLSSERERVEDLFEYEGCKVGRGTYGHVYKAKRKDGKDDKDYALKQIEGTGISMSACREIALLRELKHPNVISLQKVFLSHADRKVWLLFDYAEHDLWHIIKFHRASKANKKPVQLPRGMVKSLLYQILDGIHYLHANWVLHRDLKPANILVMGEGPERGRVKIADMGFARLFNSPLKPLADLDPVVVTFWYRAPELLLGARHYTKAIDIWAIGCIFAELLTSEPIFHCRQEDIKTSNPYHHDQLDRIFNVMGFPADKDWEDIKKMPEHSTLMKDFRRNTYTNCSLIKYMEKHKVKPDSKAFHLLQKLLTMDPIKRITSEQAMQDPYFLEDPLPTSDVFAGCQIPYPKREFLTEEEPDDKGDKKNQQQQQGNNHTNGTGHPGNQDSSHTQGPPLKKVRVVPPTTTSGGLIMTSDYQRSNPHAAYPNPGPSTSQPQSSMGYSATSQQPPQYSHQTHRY
Sequence of CDK8/Cyclin C (P24863 whole entry, further chain): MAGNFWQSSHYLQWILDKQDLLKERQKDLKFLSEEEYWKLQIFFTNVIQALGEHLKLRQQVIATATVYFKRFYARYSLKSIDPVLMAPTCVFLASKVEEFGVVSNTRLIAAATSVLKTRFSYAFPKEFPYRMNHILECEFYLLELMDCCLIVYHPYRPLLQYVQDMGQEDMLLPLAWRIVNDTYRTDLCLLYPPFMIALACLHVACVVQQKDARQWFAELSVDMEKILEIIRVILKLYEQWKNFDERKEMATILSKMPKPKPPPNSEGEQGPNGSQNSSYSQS

Usually GI50 stands for the concentration that inhibits growth by half. Low readings indicate more potent growth inhibition, high ones less potent growth inhibition. By Ki is commonly meant the equilibrium dissociation constant of an inhibitor or competing ligand from its target. For `Cn1cc(-c2ccc(-c3cncc(Cl)c3-n3ccc(C(N)=O)c3)cc2)cn1`, the GI50 in the experiment with MV4-11 worked out at 9580 nM. In addition, the Ki at CDK8/Cyclin C turned out to be 1090 nM.
For `O=C1NCCC12CCN(c1c(Cl)cncc1-c1cccc3cccnc13)CC2` the same measures were 9150 nM and 114 nM.
As to `O=C1NCCC12CCN(c1c(Cl)cncc1-c1ccnc3ccccc13)CC2`, growth in the experiment with MV4-11 was halved (GI50) at 53500 nM. In addition, the Ki at CDK8/Cyclin C came out at 138 nM.
For `O=C1NCCC12CCN(c1c(Cl)cncc1-c1c[nH]c3ncccc13)CC2` the same measures were 7820 nM and 50 nM.
For `Cn1ncc2c(-c3cncc(Cl)c3N3CCC4(CCNC4=O)CC3)cccc21` the same measures were 27700 nM and 458 nM.
Molecule `O=C1NCCC12CCN(c1c(Cl)cncc1-c1cccc3ncccc13)CC2` gave a GI50 with MV4-11 of 3650 nM. Further, the Ki on CDK8/Cyclin C worked out at 22 nM.
With `O=C1NCCC12CCN(c1c(Cl)cncc1-c1cncc3ccccc13)CC2`, in the experiment on MV4-11, the 50% growth inhibitory concentration (GI50) worked out at 7550 nM. Besides, the Ki on CDK8/Cyclin C was found to be 66 nM.
In the same order, the values of `O=C1NCCC12CCN(c1c(Cl)cncc1-c1cn(S(=O)(=O)c3ccccc3)c3ncccc13)CC2` are 40200 nM and 1300 nM.
In the same order, the values of `O=C1NCCC12CCN(c1c(Cl)cncc1-c1cnn(Cc3ccccc3)c1)CC2` are 5340 nM and 346 nM.
`O=C1NCCC12CCN(c1c(Cl)cncc1-c1cn(Cc3ccccc3)c3ncccc13)CC2`: the GI50 with MV4-11 was determined as 30600 nM. For the same molecule, the Ki on CDK8/Cyclin C came to 58 nM.
Regarding `CC(C)(C)OC(=O)N1CCC(n2cc(-c3cncc(Cl)c3N3CCC4(CCNC4=O)CC3)cn2)CC1`, the GI50 in the experiment with MV4-11 was found to be 12200 nM. Besides, the Ki at CDK8/Cyclin C was 700 nM.
Molecule `O=C1NCCC12CCN(c1c(Cl)cncc1-c1cccc3cnccc13)CC2` yielded a GI50 in the experiment with MV4-11 of 62300 nM. For the same molecule, at CDK8/Cyclin C, the Ki turned out to be 52 nM.
For `Cc1ccc(-c2cncc(Cl)c2N2CCC3(CCNC3=O)CC2)c2ccccc12` the same measures were 710 nM and 22 nM.
`Cn1cc(-c2ccc(-c3cncc(Cl)c3-n3ccc(C(=O)O)c3)cc2)cn1` registered a GI50 in the experiment on MV4-11 of 87100 nM. The Ki on CDK8/Cyclin C worked out at 4190 nM.
In the same order, the values of `O=C1NCCC12CCN(c1c(Cl)cncc1-c1cccc3ccccc13)CC2` are 820 nM and 16 nM.
In the same order, the values of `O=C1NCCC12CCN(c1c(Cl)cncc1-c1cccc3[nH]ccc13)CC2` are 1910 nM and 19 nM.
The molecule `O=C1NCCC12CCN(c1c(Cl)cncc1-c1cc3ccccc3[nH]1)CC2` gave a GI50 with MV4-11 of 6840 nM. Besides, the Ki at CDK8/Cyclin C came to 156 nM.
Molecule `COc1ccc(-c2cncc(Cl)c2N2CCC3(CCNC3=O)CC2)c2ccccc12` had a GI50 in the experiment on MV4-11 of 33200 nM. Besides, the Ki on CDK8/Cyclin C stood at 26 nM.
In the same order, the values of `O=C1NCCC12CCN(c1c(Cl)cncc1-c1csc3ccccc13)CC2` are 350 nM and 21 nM.
For `O=C1NCCC12CCN(c1c(Cl)cncc1-c1cccc3c1sc1ccccc13)CC2` the same measures were 6350 nM and 24 nM.
As to `O=C1NCCC12CCN(c1c(Cl)cncc1-c1coc3ccccc13)CC2`, in the experiment on MV4-11, the GI50 is 29200 nM. In addition, the Ki on CDK8/Cyclin C stood at 48 nM.
For `CNC(=O)c1ccn(-c2c(Cl)cncc2-c2ccc(-c3cnn(C)c3)cc2)c1`, the GI50 in the experiment with MV4-11 was 35000 nM. Further, the Ki at CDK8/Cyclin C is 2030 nM.
Regarding `Cn1ncc2cc(Nc3cncc(Cl)c3N3CCC4(CCNC4=O)CC3)ccc21`, in the experiment on MV4-11, the GI50 was determined as 1710 nM. Also, the Ki on CDK8/Cyclin C worked out at 670 nM.
As to `Cn1c(-c2cncc(Cl)c2N2CCC3(CCNC3=O)CC2)cc2ccccc21`, halving of growth with MV4-11 (GI50) required 10100 nM. The Ki on CDK8/Cyclin C is 79 nM.
In the same order, the values of `Cn1cc2c(-c3cncc(Cl)c3N3CCC4(CCNC4=O)CC3)cccc2n1` are 5260 nM and 52 nM.
For `O=C1NCCC12CCN(c1c(Cl)cncc1-c1cnn(-c3ccccc3)c1)CC2` the same measures were 840 nM and 42 nM.
In the experiment with MV4-11, `O=C1NCCC12CCN(c1c(Cl)cncc1-c1cccc3c1oc1ccccc13)CC2` registered a GI50 of 6680 nM. For the same molecule, the Ki at CDK8/Cyclin C came out at 16 nM.
In the same order, the values of `O=C1NCCC12CCN(c1c(Cl)cncc1-c1cccc3ccncc13)CC2` are 64200 nM and 3140 nM.
In the case of `O=C1NCCC12CCN(c1c(Cl)cncc1-c1cn(S(=O)(=O)c3ccccc3)c3ccccc13)CC2`, growth in the experiment on MV4-11 was halved (GI50) at 28400 nM. Further, the Ki on CDK8/Cyclin C turned out to be 645 nM.
In turn, `O=C1NCCC12CCN(c1c(Cl)cncc1-c1c[nH]c3ccccc13)CC2` came in with a GI50 in the experiment on MV4-11 of 8770 nM. Further, the Ki on CDK8/Cyclin C was 56 nM.
